# Laboratory results reported in ChEMBL document CHEMBL3108770, “Discovery and biological evaluation of novel 1,4-benzoquinone and related resorcinol derivatives that inhibit 5-lipoxygenase” (Eur J Med Chem, 2013).
# Key:
# [1] = biological target: T1, Polyunsaturated fatty acid lipoxygenase ALOX15 (Homo sapiens) (UniProt P16050); test: Inhibition of 15-LO in human PMNL using arachidonic acid as substrate assessed as residual activity at 10 uM preincubated for 15 mins
# T1 sequence (whole entry): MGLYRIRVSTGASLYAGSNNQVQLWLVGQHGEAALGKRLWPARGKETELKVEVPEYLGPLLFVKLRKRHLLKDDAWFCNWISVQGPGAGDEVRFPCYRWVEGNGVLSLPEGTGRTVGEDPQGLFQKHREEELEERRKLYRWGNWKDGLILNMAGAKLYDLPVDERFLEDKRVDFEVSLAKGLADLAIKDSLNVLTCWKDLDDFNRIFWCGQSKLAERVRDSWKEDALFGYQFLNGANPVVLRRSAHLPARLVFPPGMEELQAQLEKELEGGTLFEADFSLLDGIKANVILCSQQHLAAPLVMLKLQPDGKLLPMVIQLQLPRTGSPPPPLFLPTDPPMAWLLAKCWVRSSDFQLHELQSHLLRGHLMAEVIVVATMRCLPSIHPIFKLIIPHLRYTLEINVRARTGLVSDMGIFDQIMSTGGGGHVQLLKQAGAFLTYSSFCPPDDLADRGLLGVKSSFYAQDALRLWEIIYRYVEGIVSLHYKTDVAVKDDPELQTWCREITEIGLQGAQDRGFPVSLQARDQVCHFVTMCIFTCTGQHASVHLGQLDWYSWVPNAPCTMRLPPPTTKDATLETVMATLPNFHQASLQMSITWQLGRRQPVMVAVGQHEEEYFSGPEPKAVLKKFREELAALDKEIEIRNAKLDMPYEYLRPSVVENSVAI
# Outline: (§1)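 PMNL were isolated from buffy coats by dextran sedimentation, Nycoprep centrifugation and hypotonic lysis of erythrocytes, then resuspended in PBS pH 7.4 with 1 mg/mL glucose and 1 mM CaCl₂. Cells were pre-incubated with compound for 15 min at 37 °C, then stimulated with A23187 plus AA for 10 min at 37 °C. 15-LO comes from eosinophils and 12-LO from adhering platelets in the preparation. After methanol/HCl stop and PGB₁ addition, metabolites were extracted and quantified by HPLC. Mean ± S.E.M., n = 3–4.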
# [2] = biological target: T2, Polyunsaturated fatty acid lipoxygenase ALOX12 (Homo sapiens) (UniProt P18054); test: Inhibition of 12-LO in human PMNL using arachidonic acid as substrate assessed as residual activity at 10 uM preincubated for 15 mins; outline: as §1
# T2 sequence (whole entry): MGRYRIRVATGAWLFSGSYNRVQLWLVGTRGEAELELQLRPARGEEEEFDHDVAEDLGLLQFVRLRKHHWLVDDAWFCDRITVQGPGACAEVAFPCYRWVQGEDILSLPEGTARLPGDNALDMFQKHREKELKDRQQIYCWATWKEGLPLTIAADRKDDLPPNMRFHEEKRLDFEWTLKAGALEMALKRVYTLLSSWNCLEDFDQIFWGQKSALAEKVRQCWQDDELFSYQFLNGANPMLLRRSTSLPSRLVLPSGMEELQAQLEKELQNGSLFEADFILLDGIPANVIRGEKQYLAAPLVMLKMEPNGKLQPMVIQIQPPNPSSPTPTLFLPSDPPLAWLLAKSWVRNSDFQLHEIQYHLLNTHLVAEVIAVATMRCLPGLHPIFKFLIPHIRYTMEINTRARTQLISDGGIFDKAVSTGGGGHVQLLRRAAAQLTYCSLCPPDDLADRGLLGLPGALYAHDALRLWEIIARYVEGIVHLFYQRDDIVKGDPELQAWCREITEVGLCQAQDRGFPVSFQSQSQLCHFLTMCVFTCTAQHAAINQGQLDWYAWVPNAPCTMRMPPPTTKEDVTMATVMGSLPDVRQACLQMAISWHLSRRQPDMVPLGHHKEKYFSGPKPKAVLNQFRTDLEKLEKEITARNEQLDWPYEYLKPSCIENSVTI
# [3] = biological target: T3, Polyunsaturated fatty acid 5-lipoxygenase (Homo sapiens, UniProt P09917); test: Inhibition of 5-LO in human PMNL using arachidonic acid as substrate preincubated for 15 mins; outline: as §1
# T3 sequence (P09917 whole entry): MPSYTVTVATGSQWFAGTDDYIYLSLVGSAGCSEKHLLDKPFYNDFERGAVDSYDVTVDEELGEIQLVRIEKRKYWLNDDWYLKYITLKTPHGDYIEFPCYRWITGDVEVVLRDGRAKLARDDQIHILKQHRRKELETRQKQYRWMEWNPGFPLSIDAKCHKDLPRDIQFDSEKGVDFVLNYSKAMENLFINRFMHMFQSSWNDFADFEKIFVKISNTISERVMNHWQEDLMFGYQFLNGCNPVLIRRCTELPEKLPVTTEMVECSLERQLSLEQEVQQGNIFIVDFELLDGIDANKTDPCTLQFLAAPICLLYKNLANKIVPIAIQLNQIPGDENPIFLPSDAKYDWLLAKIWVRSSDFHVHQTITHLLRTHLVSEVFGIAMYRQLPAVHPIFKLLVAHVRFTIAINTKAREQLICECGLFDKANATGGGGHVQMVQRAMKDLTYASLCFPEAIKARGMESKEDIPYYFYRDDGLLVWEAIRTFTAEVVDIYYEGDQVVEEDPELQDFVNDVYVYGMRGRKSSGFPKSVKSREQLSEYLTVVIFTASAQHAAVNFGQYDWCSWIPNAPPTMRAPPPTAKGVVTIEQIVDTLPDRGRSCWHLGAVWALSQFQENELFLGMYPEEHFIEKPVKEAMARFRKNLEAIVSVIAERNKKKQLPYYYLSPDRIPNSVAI
# [4] = biological target: T4, Polyunsaturated fatty acid 5-lipoxygenase (Homo sapiens) (UniProt P09917); test: Inhibition of 5-LO in human PMNL using arachidonic acid as substrate assessed as residual activity at 10 uM preincubated for 15 mins; outline: as §1
# T4 sequence (whole entry): T3 sequence (P09917 whole entry)
# [5] = biological target: T3, Polyunsaturated fatty acid 5-lipoxygenase; test: Inhibition of human recombinant 5-LO expressed in Escherichia coli BL21 using arachidonic acid as substrate after 10 mins
# Outline: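 Purified 5-LO was diluted in PBS/EDTA and pre-incubated with compound for 5–10 min at 4 °C, then pre-warmed for 30 s at 37 °C. The reaction was started with 2 mM CaCl₂ plus AA, run 10 min at 37 °C and stopped with ice-cold methanol. Products were analysed by HPLC.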
# [6] = biological target: T4, Polyunsaturated fatty acid 5-lipoxygenase (Homo sapiens); test: Inhibition of human recombinant 5-LO expressed in Escherichia coli BL21 using arachidonic acid as substrate assessed as residual activity at 10 uM after 10 mins
# [7] = biological target: T5, Polyunsaturated fatty acid lipoxygenase ALOX15 (Homo sapiens, UniProt P16050); test: Inhibition of 15-LO in human PMNL using arachidonic acid as substrate preincubated for 15 mins; outline: as §1
# T5 sequence (P16050 whole entry): T1 sequence (whole entry)
# [8] = biological target: T6, Polyunsaturated fatty acid lipoxygenase ALOX12 (Homo sapiens, UniProt P18054); test: Inhibition of 12-LO in human PMNL using arachidonic acid preincubated for 15 mins; outline: as §1
# T6 sequence (P18054 whole entry): T2 sequence (whole entry)
# [9] = biological target: T3, Polyunsaturated fatty acid 5-lipoxygenase; test: Competitive inhibition of human recombinant 5-LO expressed in Escherichia coli BL21 using 5 uM of arachidonic acid as substrate preincubated for 15 mins measured after 10 mins
# Outline: (§2)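 Purified 5-LO was pre-incubated with inhibitor or vehicle (0.1% DMSO) for 15 min at 4 °C, then warmed for 30 s at 37 °C. The reaction was started with 2 mM CaCl₂ plus AA at 2.5, 5, 10, 20 or 40 µM and run 10 min at 37 °C. Products were analysed by HPLC. Results are % of uninhibited control, mean ± S.E.M., n = 3.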
# [10] = biological target: T3, Polyunsaturated fatty acid 5-lipoxygenase; test: Competitive inhibition of human recombinant 5-LO expressed in Escherichia coli BL21 using 40 uM of arachidonic acid as substrate preincubated for 15 mins measured after 10 mins; outline: as §2
SMILES,Activity [1],Activity [2],IC50 [3],Activity [4],IC50 [5],Activity [6],IC50 [7],IC50 [8],IC50 [9],IC50 [10]
Oc1ccc(Cc2ccccc2)c(O)c1,116%,77%,> 10 µM,60%,9.4 µM,47.6%,–,–,–,–
CCCCCCC1=CC(=O)C(O)=CC1=O,185%,89.8%,3 µM,15.9%,1.4 µM,14.2%,> 10 µM,> 10 µM,–,–
Oc1ccc(-c2csc3ccccc23)c(O)c1,115%,115%,> 10 µM,92.8%,> 10 µM,100%,–,–,–,–
Oc1ccc(-c2cccc3c2oc2ccccc23)c(O)c1,182%,93.3%,> 10 µM,84.1%,6.3 µM,30.7%,–,–,–,–
Oc1ccc(-c2cccc3c2Sc2ccccc2S3)c(O)c1,58.3%,91.4%,2.1 µM,10.5%,3.2 µM,15.4%,> 10 µM,> 10 µM,–,–
O=C(Cc1ccc2ccccc2c1)c1ccc(O)cc1O,108%,96%,6.8 µM,42.4%,> 10 µM,57.4%,> 10 µM,> 10 µM,–,–
O=C1C=C(c2cccc([N+](=O)[O-])c2)C(=O)C=C1O,116%,60.9%,> 10 µM,61.3%,4.6 µM,8%,–,–,–,–
O=C1C=C(Cc2ccc3cc(C(=O)O)ccc3c2)C(=O)C=C1O,80.9%,81.1%,> 10 µM,74%,9 µM,45.2%,–,–,–,–
O=C1C=C(O)C(=O)C(CC2CCCCC2)=C1O,87.3%,85.2%,> 10 µM,90.4%,> 10 µM,95.2%,–,–,–,–
CCCCCCc1ccc(O)cc1O [HEXYLRESORCINOL],110%,69.3%,2.8 µM,18.6%,4.6 µM,25.6%,> 10 µM,> 10 µM,–,–
O=C1C=C(Cc2ccc3ccccc3c2)C(=O)C=C1O,147%,71.9%,2.3 µM,5.3%,0.78 µM,8.7%,> 10 µM,> 10 µM,0.97 µM,0.31 µM
Oc1ccc(-c2ccccc2)c(O)c1,106%,72.3%,4.2 µM,22.7%,2.8 µM,9.4%,> 10 µM,> 10 µM,–,–
COC1=CC(=O)C(Oc2ccc3ccccc3c2)=CC1=O,47.9%,73.1%,6.7 µM,21.2%,0.28 µM,7.1%,–,–,–,–
COC1=CC(=O)C(O)=C(Cc2ccc3ccccc3c2)C1=O,89.5%,76.4%,> 10 µM,56.1%,> 10 µM,92.3%,–,–,–,–
COC1=CC(=O)C(O)=C(Cc2ccccc2)C1=O,96.4%,84%,> 10 µM,103%,> 10 µM,110%,–,–,–,–
Oc1ccc(Cc2ccc3ccccc3c2)c(O)c1,191%,79.2%,2.3 µM,8.9%,7.4 µM,37.2%,> 10 µM,> 10 µM,–,–
O=C1C=C(O)C(=O)C(CC2CCC3CCCCC3C2)=C1O (stereo not drawn),87.9%,60.9%,0.58 µM,5.4%,11 µM,51%,> 10 µM,> 10 µM,–,–
O=[N+]([O-])c1cccc(-c2ccc(O)cc2O)c1,108%,90.1%,> 10 µM,64.1%,> 10 µM,84.3%,–,–,–,–
O=C1C=C(c2cccc3c2oc2ccccc23)C(=O)C=C1O,79.8%,46.2%,> 10 µM,74.1%,0.8 µM,30.8%,–,–,–,–
O=C1C=C(Cc2ccccc2)C(=O)C=C1O,132%,95.4%,> 10 µM,93.3%,> 10 µM,74.3%,–,–,–,–
